Experimental data from ChEMBL document CHEMBL1145189, “Synthesis and evaluation of S-acyl-2-thioethyl esters of modified nucleoside 5'-monophosphates as inhibitors of hepatitis C virus RNA replication” (J Med Chem, 2005).

Columns and labels:
CHO [1] = assay: Effect of compound (10000 uM) on growth of CHO cells measured as population doublings from the beginning of the experiment as percent of controls after 20 hr of treatment (harvested at 20h of treatment); type: functional, Cricetulus griseus
How it was run: (§1)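 Exponentially growing CHO (clone WBL) monolayers treated for 20 h without S-9. DMSO stock diluted 100-fold into medium, giving 1% v/v DMSO as vehicle control. Cultures harvested at 20, 30 or 42 h after dosing. Growth expressed as population doublings from start of experiment as a percentage of controls.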

CHO [2] = assay: Effect of compound (10000 uM) on growth of CHO cells measured as population doublings from the beginning of the experiment as percent of controls after 20 hr of treatment (harvested at 30h of treatment); type: functional, Cricetulus griseus; how it was run: as §1
CHO [3] = assay: Effect of compound (10000 uM) on growth of CHO cells measured as population doublings from the beginning of the experiment as percent of controls after 20 hr of treatment (harvested at 42h of treatment); type: functional, Cricetulus griseus; how it was run: as §1
CHO [4] = assay: Percent of CHO cells with chromosomal aberrations were determined at 10000 uM compound after 20 hr of treatment (harvested at 20h of treatment); type: functional, Cricetulus griseus
How it was run: (§2)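 CHO (clone WBL) monolayers treated for 20 h without S-9, with DMSO stock diluted 100-fold into medium. Harvest at 20, 30 or 42 h after dosing; colcemid added 1–2 h before harvest for metaphase arrest. Cells fixed, and 200 cells scored per point for % aberrant cells. Points not scored where toxicity prevented it. Comparison against concurrent controls.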

CHO [5] = assay: Percent of CHO cells with chromosomal aberrations were determined at 10000 uM compound after 20 hr of treatment (harvested at 30h of treatment); type: functional, Cricetulus griseus; how it was run: as §2
CHO [6] = assay: Percent of CHO cells with chromosomal aberrations were determined at 10000 uM compound after 20 hr of treatment (harvested at 42h of treatment); type: functional, Cricetulus griseus; how it was run: as §2
[7] = Effective concentration against hepatitis C virus RNA replication in a subgenomic bicistronic replicon in HBI10A cells; type: functional, cell-based; details: Homo sapiens
How it was run: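 Stable Huh-7-derived HBI10A hepatoma line carrying a subgenomic bicistronic HCV replicon. Compound incubated with cells for 24 h. Relative replicon RNA then quantified by in situ ribonuclease protection assay.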

[8] = Cytotoxic concentration of compound in human HBI10A cells infected with hepatitis C virus in MTS assay; type: functional
How it was run: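 MTS cytotoxicity run on samples parallel to the replicon assay, at the same time (24 h compound exposure). Cells plated at 2.0 × 10⁴/well and compound added next day at 2× in medium. Incubation at 37 °C, 5% CO₂. MTS reagent added for 1 h, then absorbance read at 490 nm.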

[9] = Inhibitory concentration against hepatitis C virus NS5B-mediated RNA synthesis in HBI10A cells; type: functional, cell-based; details: Homo sapiens
[10] = Average intracellular Metabolism was measured in human HBI10A cells after 23 hr of incubation; type: functional
How it was run: (§3)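 Radiolabeled 5-[³H] compound at 2 µM incubated with Huh-7 (passage 27) or HBI10A (passage 15) cells for 3 or 23 h. Cells extracted and analysed by ion pair reverse-phase HPLC. Triphosphate reported as pmol/million cells, with major metabolic byproducts noted. Averages of at least three separate experiments.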

Huh-7 [11] = assay: Average intracellular Metabolism was measured in human Huh-7 cells after 3 h of incubation; type: functional; how it was run: as §3
[12] = Average intracellular Metabolism was measured in human HBI10A cells after 3 h of incubation; type: functional; how it was run: as §3
Huh-7 [13] = assay: Average intracellular Metabolism was measured in human Huh-7 cells after 23 hr of incubation; type: functional; how it was run: as §3

Row | Compound | EC50 [7] [µM] | CC50 [8] [µM] | IC50 [9] [µM] | other results
1 | Nc1ccn([C@H]2CC[C@@H](CO)O2)c(=O)n1 [ZALCITABINE] |  |  |  | Growth (CHO [1]): 65%; Growth (CHO [2]): 101%; Growth (CHO [3]): 105%; Aberrant cells (CHO [4]): 9.5%; Aberrant cells (CHO [5]): 8%; Aberrant cells (CHO [6]): 3%
2 | CC(C)(C)C(=O)SCCOP(=O)(OCCSC(=O)C(C)(C)C)OC[C@@H]1C[C@@H](O)[C@H](n2ccc(N)nc2=O)O1 | 1.4 | > 100 |  | 
3 | Nc1nc2c(ncn2[C@@H]2O[C@H](CO)C[C@H]2O)c(=O)[nH]1 | > 50 |  | 0.6 | 
4 | CO[C@@H]1[C@H](O)[C@@H](CO)O[C@H]1n1cnc2c(O)nc(N)nc21 | > 50 |  | 1.2 | 
5 | Nc1nc(O)c2ccn([C@@H]3O[C@H](CO)C[C@H]3O)c2n1 | > 50 |  | 0.08 | 
6 | CO[C@@H]1[C@H](O)[C@@H](COP(=O)(OCCSC(=O)C(C)(C)C)OCCSC(=O)C(C)(C)C)O[C@H]1n1ccc2c(O)nc(N)nc21 | > 50 | > 100 |  | 
7 | CO[C@@H]1[C@H](O)[C@@H](CO)O[C@H]1n1ccc(N)nc1=O | 21 | > 100 | 3.8 | Activity [10]: 0.18 pmol/million cells; Activity (Huh-7 [11]): 0.17 pmol/million cells; Activity [12]: 0.05 pmol/million cells; Activity (Huh-7 [13]): 0.61 pmol/million cells
